Assays:
[1] = test system: A375 cells; test: MTT cytotoxicity / cell viability assay, A375; assay type: cell-based, human; conditions: for IC50: Homo sapiens, A-375, 48 h; for selectivity index: IC50 melanocytes / IC50 A375
In short: (§1)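 Cells in 5–10% FBS/DMEM were seeded at 5×10³ per well, refed at 24 h and grown to 70% confluence. They were treated for 48 h at 37°C, 5% CO2 with two-fold serial dilutions of test compound in DMSO (≤0.1%), […], in 8–10 repeats. After MTT, absorbance was read at 562 nm. Viability was expressed relative to DMSO controls and IC50 derived by nonlinear regression. Data are mean ± SD of ≥5 independent experiments in octuplicates.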

[2] = test system: SK-Mel-28 cells; test: MTT cytotoxicity / cell viability assay, SK-Mel-28; assay type: cell-based, human; conditions: for IC50: Homo sapiens, SK-MEL-28, 48 h; for selectivity index: IC50 melanocytes / IC50 SK-Mel-28
In short: as §1

[3] = test system: Melanocyte; test: MTT cytotoxicity / cell viability assay, normal melanocytes; assay type: cell-based; conditions: Homo sapiens, 48 h
In short: as §1

[4] = test system: A431 cells; test: MTT cytotoxicity / cell viability assay, A431; assay type: cell-based, human; conditions: for IC50: Homo sapiens, A-431, 48 h; for selectivity index: IC50 HaCaT / IC50 A431
In short: as §1

[5] = test system: UWBCC1 cells; test: MTT cytotoxicity / cell viability assay, UWBCC1; assay type: cell-based, human; conditions: for IC50: Homo sapiens, 48 h; for selectivity index: IC50 HaCaT / IC50 UWBCC1
In short: as §1

[6] = test system: HaCaT; test: MTT cytotoxicity / cell viability assay, HaCaT keratinocytes; assay type: cell-based; conditions: Homo sapiens, 48 h
In short: as §1

[7] = target: c-Kit (Homo sapiens, UniProt P10721); test: In vitro kinase activity assay; assay type: biochemical
In short: (§2)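 Kinase profiling was run at Reaction Biology. IC50 values came from 10-dose mode, three-fold serial dilutions starting at 100 μM. Reference inhibitors were co-assayed at 1 and 10 μM.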

[8] = target: CDK2/Cyclin A (Homo sapiens, UniProt P24941); test: In vitro kinase activity assay; assay type: biochemical; conditions: 10-dose, three-fold serial dilution from 100 μM
In short: as §2

[9] = target: CDK2/Cyclin E (Homo sapiens, UniProt P24941); test: In vitro kinase activity assay; assay type: biochemical; conditions: 10-dose, three-fold serial dilution from 100 μM
In short: as §2

[10] = target: mTOR/FRAP1 (Homo sapiens, UniProt P42345); test: In vitro kinase activity assay; assay type: biochemical; conditions: for IC50: mTOR/FRAP1 IC50, 10-dose, three-fold serial dilution from 100 μM
In short: as §2

[11] = test system: A375 cells; test: DAPI staining of apoptotic nuclei, A375; assay type: cell-based, human
In short: (§3)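 Equal numbers of cells were seeded in T-25 flasks and exposed to test compound at different concentrations for 36 h. Cells were PBS-washed, stained with DAPI in PBS and imaged by fluorescence microscopy at 10x and 1.6×10x. Apoptotic nuclei were scored by morphology and expressed as percentage of cells.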

[12] = test system: A431 cells; test: DAPI staining of apoptotic nuclei, A431; assay type: cell-based, human
In short: as §3

[13] = test system: A375 and A431 cells; test: Scratch wound healing assay; assay type: cell-based, human; conditions: A375 and A431, ½IC50, IC50, 2×IC50, 48 h; for inhibition of wound closure: vs untreated controls
In short: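 Confluent A375 or A431 monolayers in complete DMEM received two parallel scratches made with a 200-μL pipette tip, then were washed. Wells were treated at ½IC50, IC50 or 2×IC50 for 48 h. Wound area was measured by image analysis as a percentage of the initial cell-free area versus 0 h and 48 h controls. Data are mean ± SD of three independent experiments; one-way ANOVA with Dunn's test.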

[14] = test system: A375 and A431 cells; test: Colony formation assay; assay type: cell-based, human; conditions: A375 and A431, ½IC50, IC50, 2×IC50, concentration-dependent
In short: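 DMSO ≤0.1% v/v was the vehicle control. Cells were trypsinized and ~1000 reseeded per 10-cm2 plate, then grown 10–14 days drug-free at 37°C, 5% CO2, with medium renewed every 2–3 days. Colonies were stained with 0.5% Gentian violet in ~64% methanol/4% paraformaldehyde. Results are percent of control, mean ± SD of three independent experiments.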

[15] = test system: A375 and A431 cells; test: Western blot analysis of apoptosis, cell cycle and c-Kit markers; assay type: cell-based, human; conditions: A375 and A431, IC50 and 2×IC50, 48 h
In short: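 Cells were plated at 3×10⁵ overnight and treated at 0, IC50 or 2×IC50 (<0.1% DMSO) for 48 h. Lysates were made in ice-cold RIPA with protease/phosphatase inhibitors and PMSF (15 min), then run on SDS-PAGE. Blots were probed with primary antibodies at 1:250–1:1000 and HRP secondary at 1:2000. Bands were normalized to β-actin, GAPDH or Rab11 and given as % expression; three independent experiments, one-way ANOVA with Dunn's test.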

[16] = A375, treated 36 hours at ½IC50
[17] = A431, treated 36 hours at ½IC50

Chain of c-Kit (P10721 26-976): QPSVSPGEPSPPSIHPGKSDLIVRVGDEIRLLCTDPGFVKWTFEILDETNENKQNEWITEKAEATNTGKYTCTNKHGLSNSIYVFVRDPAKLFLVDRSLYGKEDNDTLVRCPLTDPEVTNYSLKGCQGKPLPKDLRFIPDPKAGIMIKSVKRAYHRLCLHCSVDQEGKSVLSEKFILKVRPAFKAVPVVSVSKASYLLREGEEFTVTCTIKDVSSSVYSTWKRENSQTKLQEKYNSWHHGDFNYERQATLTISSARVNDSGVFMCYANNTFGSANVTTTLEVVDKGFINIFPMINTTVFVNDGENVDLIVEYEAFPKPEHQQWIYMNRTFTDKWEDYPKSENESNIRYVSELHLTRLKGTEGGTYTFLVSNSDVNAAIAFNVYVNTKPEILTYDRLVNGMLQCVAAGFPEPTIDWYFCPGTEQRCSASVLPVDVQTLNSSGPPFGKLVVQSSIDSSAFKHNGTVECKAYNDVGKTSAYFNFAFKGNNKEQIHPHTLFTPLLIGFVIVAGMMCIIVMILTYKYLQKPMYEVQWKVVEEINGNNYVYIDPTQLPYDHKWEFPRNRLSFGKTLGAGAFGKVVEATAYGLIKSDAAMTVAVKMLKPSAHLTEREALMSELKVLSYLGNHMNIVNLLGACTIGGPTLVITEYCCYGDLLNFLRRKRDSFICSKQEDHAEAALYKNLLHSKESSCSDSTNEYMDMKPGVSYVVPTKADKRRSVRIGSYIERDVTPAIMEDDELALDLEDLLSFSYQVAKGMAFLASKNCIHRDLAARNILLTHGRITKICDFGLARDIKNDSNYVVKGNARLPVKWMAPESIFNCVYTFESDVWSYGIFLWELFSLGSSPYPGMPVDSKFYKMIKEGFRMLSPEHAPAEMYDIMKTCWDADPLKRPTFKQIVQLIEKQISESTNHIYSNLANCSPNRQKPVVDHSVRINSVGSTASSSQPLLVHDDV

IC50 [7] [µM] | IC50 [8] [µM] | IC50 [9] [µM] | IC50 [10] [µM] | Compound | IC50 [1] [µM] | selectivity index [1] | IC50 [2] [µM] | selectivity index [2] | IC50 [3] [µM] | IC50 [4] [µM] | selectivity index [4] | IC50 [5] [µM] | IC50 [6] [µM] | DAPI (+) apoptotic cells ([11]; A375, treated 36 hours at IC50) [%] | DAPI (+) apoptotic cells [11, 16] [%] | DAPI (+) apoptotic cells ([12]; A431, treated 36 hours at IC50) [%] | DAPI (+) apoptotic cells [12, 17] [%] | selectivity index [5] | inhibition of wound closure [13] | further results
0.09 | 4.77 | > 100 |  | Cc1cc([N+](=O)[O-])c2oc(-c3ccc(Br)cc3)c(O)c(=O)c2c1 [F20, 2-(4-Bromophenyl)-3-hydroxy-6-methyl-8-nitro-4H-chromen-4-one] | 6.3 ± 1 | 5.6 | 17 ± 3 | 2.1 | 35 ± 0.23 | 0.2 ± 0.1 | ~170 | 0.12 ± 0.11 | 34 ± 0.6 | 20.4 | 8.2 | 27.7 | 14.6 |  |  | inhibition of mTOR kinase activity (in words) [10]: did not substantively inhibit; scratched wound area closure (in words) ([13]; dose-dependent): significantly decreased; percentage of colonies (in words) [14]: significantly reduced; expression level of pro-apoptotic protein Bax [15]: significantly increased; level of anti-apoptotic protein Bcl-2 [15]: decreased; protein expression levels of cyclin A2, cyclin E2 and CDK2 [15]: significantly suppress; protein expression levels of phosphorylated c-Kit [15]: significantly suppressed; protein expression levels of cleaved caspases −3, −7, −8 and PARP ([15]; vs untreated controls): elevated
0.12 | 2.95 | 1.78 | 1.42 | COc1cccc(-c2oc3cc(C)ccc3c(=O)c2O)c1 [F9, 3-Hydroxy-2-(3-methoxyphenyl)-7-methyl-4H-chromen-4-one] | 12 ± 0.9 | 2.2 | 17 ± 1 | 1.5 | 26 ± 1.6 | 9.2 ± 0.7 | 2.9 | 9.4 ± 0.3 | 27 ± 0.3 | 18.2 | 7.5 | 19.1 | 7.93 | 2.9 | 28–72% | 
1.74 | 4.57 | 5.7 | 11.5 | O=c1c(O)c(-c2cccc(Cl)c2)oc2ccc(F)cc12 [F17, 2-(3-Chlorophenyl)-6-fluoro-3-hydroxy-4H-chromen-4-one] | 13 ± 1 | 2.5 | 25 ± 3.4 |  | 32 ± 0.72 | 10 ± 2.6 | 3.8 | 8.1 ± 1.2 | 38 ± 0.8 | 17.7 | 6.9 | 18.4 | 8.81 | 4.7 | 28–72% | 

Source: paper PMC7870562 (Bioorganic chemistry, 2020)
